# Screens as filed in PubChem BioAssay.
# STAT1 activator: STAT1 signaling activation; NIH 3T3 STAT1-luciferase reporter, IFN-gamma, luminescence; 100% = IFN-gamma alone, no compound; activation (% of control), % at 5.5 µM; 200,000 compounds, 2.6% hits; AID 932;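 active = activation above the screen-wide mean activation plus 3 SD, cut at about 130% in these data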;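 note: raw ratio to IFN-gamma control signal so 100% means no change and 0% no light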
# APP 5'UTR act: activates APP 5'UTR luciferase reporter; SH-SY5Y APP 5'UTR luciferase reporter, luminescence; zero percent = DMSO vehicle wells; activation, % at 2 µM; 190,000 compounds, 1% hits; AID 1276;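 active = activation above a set limit, based on mean plus 3 SD of controls, cut at about 140% in these data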
# NF-kB expr up: compounds increasing NF-kB expression in human neuronal cells | NF-kB reporter expression; active compounds read high | fold change at 12.5 µM | 190,000 compounds, 1.6% hits | AID 1239; in the data active = fold change above about 3.3
# STAT1 blocker: reduces IFN-gamma driven STAT1 reporter signal; inhibition, % at 5.5 µM; NIH 3T3 STAT1-luciferase reporter, luminescence; 200,000 compounds, 0.35% hits; AID 920;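 active = inhibition above a set limit, the mean inhibition across all tested compounds plus 3 SD, cut at about 34% in these data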;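 note: 0% = IFN-gamma with DMSO and 100% = IFN-gamma with 300 µM nifuroxazide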
# STAT3 act: activators of IL-6 induced STAT3 signaling. U3A cells, IL-6 STAT3-luciferase reporter, luminescence; 100% = signal with IL-6 EC80 alone. activation (% of control), % at 5.6 µM. 190,000 compounds, 0.91% hits. AID 871;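 active = activation above the screen-wide mean of compound activation plus 3 SD, cut at about 130% in these data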;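 note: 0% = background luminescence of wells with medium and substrate only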
#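 Material: STAT3-luciferase reporter U3A cells. Controls: IL-6-treated wells, 100% activation. Read-out: % activation versus median of IL-6-stimulated wells. Probe or stimulus: IL-6 stimulus at 33 ng/mL final. Timing: compound 1 h, then IL-6 6 h at 37 °C. Signal: reporter luminescence signal.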
# STAT3 inh: reduces IL-6 driven STAT3 reporter signal; U3A cells, IL-6 STAT3-luciferase reporter, luminescence; host cell line lacks STAT1; inhibition, % at 5.5 µM; 190,000 compounds, 0.89% hits;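 active = inhibition above the mean inhibition across all screened compounds plus 3 SD, cut at about 44% in these data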;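 note: 0% = DMSO only wells and 100% = 100 µM nifuroxazide control wells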
# Numbers without * were called inactive; . = not tested or not shown. An excerpt weighted towards active compounds, which were near 4.9% of everything screened.
SMILES,STAT1 activator,APP 5'UTR act,NF-kB expr up,STAT1 blocker,STAT3 act,STAT3 inh
CCOc1ccc(-c2cn3ccccc3n2)cc1,50,207*,4.8*,53*,29,89*
COc1ccc(S(=O)(=O)N2Cc3ccccc3CC2C(=O)Nc2nccs2)cc1OC (configuration not stated),116,163*,1.4,-17,130,-30
CC1CCN(C(=O)C2CC(c3ccc(F)cc3)=NO2)CC1 (configuration not stated),129*,15,1.6,-32,88,16
CCN(CC)C(=O)c1c(NC(=O)c2ccccc2)sc(C)c1C,97,-5,0.98,4,99,1
S=C(NCCc1ccccc1)NC1CCCCCC1,137*,78,3.2,-41,110,-4
CCn1c(=O)c(=O)[nH]c2cc(C(=O)N3CCN(Cc4ccc5c(c4)OCO5)CC3)ccc21,94,4,1,6,95,8
Nc1nc(-c2ccccc2)nc(-c2ccccc2O)n1,97,12,.,3,139*,-42
COc1cccc(C(=O)NNC2OC(CO)C(O)C2O)c1 (configuration not stated),98,11,1,2,109,-10
CC(=O)Nc1ccccc1C(=O)C(=O)Nc1ccc(C)c(C)c1,128,81,1.2,-32,86,16
Cc1ccc(Nc2nc(CSc3nnc(-c4ccc(F)cc4)n3C)cs2)cc1,94,21,1.1,6,96,7
OC(COCCOc1ccc(Br)cc1)CN1CCN(Cc2ccccc2)CC1 (configuration not stated),91,0,0.88,11,98,7
CC(=O)OC1C(N2CCCCC2)c2c(ccc(/C=C/C(=O)N3CCCCC3)c2O)OC1(C)C (configuration not stated),106,41,1.1,-7,104,-3
COc1cc(/C=N/NS(=O)(=O)c2ccc(C)cc2)ccc1OCc1ccc(C(=O)O)cc1,22,-33,2.8,85*,56,54*
Cc1ccc(NC(=O)ON=C2CCCC2)cc1,130*,38,1.1,-33,104,-4
CCOc1ccc2oc(=O)cc(C)c2c1,133*,-8,1.5,-36,95,13
CC(C)(C)c1csc(NC(=O)Cc2cccs2)n1,109,12,1.1,-14,88,19
Fc1cccc(Cl)c1Cn1nnc(-c2ccc3c(c2)OCO3)n1,119,68,3.6*,-21,102,1
CCOc1cc(N2CCOCC2)c(OCC)cc1NC(=O)COc1ccc2ccc(=O)oc2c1,95,-1,0.85,5,108,-8
CN=C(Nc1ccc(C(=O)OC)s1)c1ccc(Cl)cc1,107,28,1.1,-9,102,-1
COCCNC(=S)Nc1ccc2[nH]c(=O)[nH]c2c1,97,4,1.2,0,107,-3
Cc1ccc(Nc2ncnc3ccccc23)cc1,130*,149*,2.9,-34,89,15
CCOc1ccc(-c2ccc(SCC(=O)Nc3nnc(CC)s3)nn2)cc1,113,115,2.8,-17,77,31
O=C(Nc1nc2ccccc2[nH]1)C12CC3CC(CC(C3)C1)C2,132*,79,3.1,-35,100,6
Cc1ccc(OC(=O)CCC(=O)N2CCc3ccccc32)cc1,94,1,1.2,7,131,-31
O=C(Oc1ccc(F)cc1C(=O)/C=C/c1cccs1)c1cccc([N+](=O)[O-])c1,116,-43,4.5*,-18,123,-22
SMILES,STAT1 activator,APP 5'UTR act,NF-kB expr up,STAT1 blocker,STAT3 act,STAT3 inh
Cn1cnnc1SCc1ccc(C(=O)N=Nc2c(O)n(C)c3ccccc23)cc1,96,-3,1.3,4,88,14
O=C(O)CCc1nc(-c2cccs2)no1,96,-2,1.1,4,106,-1
COCn1c(-c2ccc(OC)c(OC)c2)nc2ccccc21,132*,73,1.8,-35,92,12
COC(=O)c1ccc(NC(=S)NC2CCc3ccccc32)cc1 (configuration not stated),96,6,1.3,2,77,32
CC1CC(=O)C2=C(C1)Nc1ccccc1N=C2 (configuration not stated),83,-2,1,10,104,-4
O=C(NCCc1ccccc1)C(=O)Nc1ccc([N+](=O)[O-])cc1,91,-5,1,10,100,6
CN1CCOC(=O)/C1=N/Nc1cc(Cl)ccc1Cl,97,-6,1.2,2,99,6
Cc1cc(O)ccc1N/C=C/c1onc(C)c1[N+](=O)[O-],135*,162*,2.6,-38,104,3
CCn1ccnc1CN1CCc2c([nH]c3ccccc23)C1CC(C)C (configuration not stated),96,9,0.64,2,122,-23
C=C(C)CC(c1ccccc1)N(C(C)=O)c1ccco1 (configuration not stated),95,-1,1,5,105,1
Oc1ccc(-c2nc(-c3ccc(O)c(O)c3)cs2)cc1,95,-94,3.8*,6,115,-11
O=C(CCCSc1nnnn1-c1ccccc1)c1ccc(F)cc1,100,14,1.2,0,93,14
Cc1c(F)cccc1NC(=O)CCCCCC1NC(=O)NC1C (configuration not stated),99,-23,1,-1,95,11
CNC(=O)c1cc2c(ccc3ccccc32)o1,133*,27,1.3,-36,96,13
CCN1CCN(C(=O)C(=O)c2c(C)[nH]c3ccccc23)CC1,98,11,1.2,2,101,1
Clc1ccccc1N=C1NN=C(c2cccs2)CS1,143*,183*,4.3*,-48,111,-11
O=C(c1cc2c(s1)CCCC2)N1CCN(c2ccccc2)CC1,106,15,1.3,-8,99,12
O=C(Cn1ncc(N2CCCC2)c(Cl)c1=O)c1ccc(Cl)cc1,136*,83,1.3,-41,110,0
O=C(N/N=C/c1c[nH]c2ccccc12)c1cc(-c2ccc3ccccc3c2)n[nH]1,140*,-88,0.61,-44,90,10
Cc1csc2nc(CSc3nncn3-c3ccccc3)c(Br)n12,93,-2,0.98,8,106,-4
COc1ccc(-c2cc(C(=O)Nc3nc4c(C)cccc4s3)c3ccccc3n2)cc1OC,92,0,0.91,9,134*,-42
Cc1ccccc1Oc1nc2ccccn2c(=O)c1/C=C(\C#N)C(=O)Nc1c(C)n(C)n(-c2ccccc2)c1=O,106,2,4.6*,-7,105,-3
CCCCN1C(=O)C(=O)N(c2ccccc2)C1=S,135*,87,3.4*,-40,101,2
CCCN(CCC)CCNC(=O)CCC(=O)Nc1ccc2nc(N3CCN(C)CC3)cc(C)c2c1,99,9,1.4,-1,104,4
Clc1ccc(-n2ncc3c(NCc4cccs4)ncnc32)cc1,134*,126,2.8,-37,95,13
O=C(c1ccc(Br)o1)N1CCc2ccccc21,148*,119,4.3*,-53,97,8
